Screens as filed in PubChem.
SR-BI DiI inh: inhibitors of SR-BI mediated HDL lipid uptake, primary screen, ldlA[mSR-BI] cells, fluorescence, single point; 320,000 tested, 0.96% active; inhibition, % at 12.5 µM; Scavenger receptor class B member 1 (Mus musculus), Q61009; ldlA[mSR-BI] CHO cells, DiI-HDL uptake fluorescence, 3 h; AID 488896, 2010;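 active = mean replicate inhibition of at least 70% and a set share of replicates each scoring 70 or more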;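 also: 0% = median of neutral control wells and 100% = median of positive control wells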
Target sequence (Q61009 whole entry, looked up): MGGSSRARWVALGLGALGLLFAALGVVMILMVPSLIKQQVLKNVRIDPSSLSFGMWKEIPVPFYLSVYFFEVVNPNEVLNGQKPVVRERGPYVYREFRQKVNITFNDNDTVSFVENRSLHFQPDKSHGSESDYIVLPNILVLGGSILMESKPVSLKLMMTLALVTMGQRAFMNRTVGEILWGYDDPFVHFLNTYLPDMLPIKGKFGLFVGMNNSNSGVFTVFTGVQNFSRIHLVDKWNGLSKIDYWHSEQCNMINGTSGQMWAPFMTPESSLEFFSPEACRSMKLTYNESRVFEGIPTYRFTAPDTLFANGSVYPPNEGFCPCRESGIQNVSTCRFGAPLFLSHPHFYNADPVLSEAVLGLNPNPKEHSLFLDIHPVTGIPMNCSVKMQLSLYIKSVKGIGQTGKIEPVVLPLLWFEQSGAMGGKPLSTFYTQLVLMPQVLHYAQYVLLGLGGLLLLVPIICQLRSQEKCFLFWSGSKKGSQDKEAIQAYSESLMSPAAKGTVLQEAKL
Vif imaging: HIV Vif self-association inhibitors, primary screen, imaging, HEK293T, single point; HEK293T cells, Vif self-association by quenched fluorescence, 24 h; inhibition, % at 7.49 µM; 340,000 tested, 0.35% active; AID 602346, 2012; in the data active = inhibition above about 50%, passing the limit was not always enough
Statin myotox sup: suppressors of statin myotoxicity in C2C12 myotubes, primary screen, cell-based, single point, plate reader | 330,000 tested, 0.78% active | AID 602340, 2012 | C2C12 myotubes + simvastatin, ATP luminescence, 48 h; scaled: DMSO 0, geranylgeraniol control 100 | rescue of ATP level, % at 7.49 µM;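 active = mean ATP rescue above about 67%, or every replicate alone reaching that limit, limit read from the data, passing the limit was not always enough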;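 also: myotubes were challenged with 10 µM simvastatin during compound exposure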
SR-BI uptake up: activators of SR-BI mediated DiI-HDL uptake, primary screen, ldlA[mSR-BI] CHO cells, DiI fluorescence | 3 h; 100 = double the neutral-control signal | activation, % at 12.5 µM | 320,000 tested, 0.096% active | AID 504775, 2011;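 active = mean replicate activation of at least 60% and every replicate at or above 60%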;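 also: 0% = median plate neutral-control signal and 100% = twice that signal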
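Test system: SR-BI-overexpressing, LDLR-lacking CHO cells; Also added: labelled HDL, 10 µg/mL; Measured by: bottom-read cell fluorescence after medium removal, ex 550/em 595 nm; Timing: 3 h uptake period with compound, 37 °C; Buffer or medium: F12, 0.5% BSA, 25 mM HEPES; Doses: single compound concentration, delivered by pin transfer.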
Numbers without * were called inactive; i = inactive; ? = inconclusive; . = no result given. Hits are enriched below; roughly 1.7% of the tested compounds scored in any of these assays.

SMILES | SR-BI DiI inh | Vif imaging | Statin myotox sup | SR-BI uptake up
C[C@H](CO)N1C[C@H](C)[C@@H](CN(C)Cc2ccc(C(F)(F)F)cc2)Oc2ccc(NC(=O)Nc3ccc(C(F)(F)F)cc3)cc2C1=O | . | . | -5.1 | .
C[C@H](CO)N1C[C@H](C)[C@H](CN(C)Cc2ccncc2)Oc2c(NS(C)(=O)=O)cccc2C1=O | . | . | -10.9 | .
C[C@H]1CN([C@@H](C)CO)C(=O)CCCn2nncc2CO[C@@H]1CN(C)C(=O)Nc1ccc(F)cc1 | . | . | -12.0 | .
CN1CCN(C(=O)[C@@H]2[C@@H](CO)[C@@H]3Cn4c(cccc4=O)[C@H]2N3S(=O)(=O)c2ccccc2F)CC1 | . | . | -2.9 | .
COc1ccc(NC(=O)N(C)C[C@H]2Oc3ccc(NS(=O)(=O)c4ccc(OC)cc4)cc3C(=O)N([C@@H](C)CO)C[C@H]2C)cc1 | . | . | 73.2* | .
Cc1ccc(S(=O)(=O)N[C@H]2CC[C@H](CCNC(=O)C3CCOCC3)O[C@@H]2CO)cc1 | . | . | -2.3 | .
Cc1cc2oc(=O)cc(-c3ccccc3)c2c(C)c1-c1ccc(N(C)C)cc1 | 77.7* | -6.5 | -8.6 | -77.7
Cc1ccc(C2CC(c3cccs3)=NN2C(=O)c2ccc(Br)o2)cc1 (configuration not stated) | -11.4 | -1.7 | 93.0* | 11.4
Cc1ccc(N(Cc2ccc(C(=O)NN=C3CCN(C)CC3)cc2)S(C)(=O)=O)cc1C | 24.4 | 64.1* | 3.4 | -24.4
Cc1ccccc1C(=O)Nc1ccc(C(=O)NNC(=O)CCCOc2ccc(Cl)cc2Cl)cc1 | 25.8 | 8.5 | -0.7 | -25.8
Cn1cc([N+](=O)[O-])c(C(=O)Nc2ccn(Cc3c(F)c(F)cc(F)c3F)n2)n1 | -4.7 | 8.1 | 143.6* | 4.7
CN1C(=O)c2cc(NC(=O)c3ccc(C(F)(F)F)cc3)ccc2OC[C@@H]2O[C@@H](CC(=O)NC3Cc4ccccc4C3)CC[C@H]21 | . | . | -111.4 | .
Oc1ccccc1-c1cc(-c2ccc3c(c2)OCCO3)n[nH]1 | 77.7* | 0.7 | -39.8 | -77.7
COc1ccccc1NC(=O)Nc1ccc2c(c1)C(=O)N(C)C[C@H](OC)[C@@H](C)CN[C@@H](C)CO2 | . | . | 9.5 | .
O=C(C[C@H]1CC[C@H]2[C@@H](COC[C@H](O)CN2CCc2ccccc2)O1)NCc1ccccc1 | . | . | -6.2 | .
COc1ccc(CN(C)C[C@@H]2Oc3ccc(NC(=O)NC(C)C)cc3C(=O)N([C@H](C)CO)C[C@@H]2C)cc1 | . | . | -1.1 | .
Cc1ccc(-c2nnc(CSc3nnc(COc4cccc5ccccc45)n3-c3ccccc3)o2)cc1 | 21.0 | -14.9 | 136.1* | -21.0
Cc1cnc(-c2nnc(N(C)C(=O)c3cccnc3)s2)cn1 | 6.8 | 10.4 | 107.5* | -6.8
Cc1ccccc1C(=O)N1CCN(c2ccc([N+](=O)[O-])c(NCc3ccco3)c2)CC1 | 59.4 | -3.3 | 129.5* | -59.4
CN1C(=O)c2cc(NC(=O)C3CC3)ccc2OC[C@@H]2O[C@H](CC(=O)NC3CCC3)CC[C@H]21 | . | . | -2.0 | .
CCOc1ccc(NC(=O)CN(C)C(=O)c2ccc(N3CCOCC3)c([N+](=O)[O-])c2)cc1OCC | 50.8 | -2.7 | -3.3 | -50.8
CC(C)n1c(SCC(=O)Nc2nc3c(s2)CCCC3)nc2c1c(=O)n(C)c(=O)n2C | 46.7 | -9.7 | 98.7* | -46.7
OCC#CCSc1nnc(-c2ccncc2)o1 | 13.6 | 7.6 | . | -13.6
O=C(C[C@@H]1CC[C@H]2[C@@H](COC[C@H](O)CN2S(=O)(=O)c2ccccc2)O1)NCc1ccc(-c2ccccc2)cc1 | . | . | 0.6 | .
Cc1ccc(/C=N/NC(=O)Cn2nnc(N)n2)cc1 | . | 23.6 | . | .
SMILES | SR-BI DiI inh | Vif imaging | Statin myotox sup | SR-BI uptake up
COc1ccccc1Nc1nnc(C)c(=O)[nH]1 | 1.2 | 73.0* | -5.7 | -1.2
O=C1/C(=C/c2ccncc2)CCC/C1=C\c1ccncc1 | -42.7 | -1.1 | 249.5* | 42.7
COc1ccc(OC)c(/C(O)=C/C(=O)C(=O)Nc2cc(C)ccc2OC)c1 | 9.7 | 61.0* | -5.3 | -9.7
CC1(C)NC(=O)N(CC(=O)OCC(=O)c2ccc(F)cc2)C1=O | -152.2 | 15.4 | 2.4 | 152.2*
COc1cc2c(c(OC)c1OC)-c1ccc(SC)c(=O)cc1C(NC(=O)C(F)(F)F)CC2 (configuration not stated) | -13.7 | -2.4 | . | 13.7
CCN(CC)CC(O)Cn1c(C)c(-c2ccccc2)c2cc([N+](=O)[O-])ccc21 (configuration not stated) | 89.1* | 1.1 | 8.6 | -89.1
COc1cc(OC)cc(-c2oc(=O)c3cc(OC)c(OC)cc3c2C#CCCCO)c1 | 38.6 | . | -29.7 | -38.6
COC(=O)c1cc(COC(=O)c2ccc(OC)c(S(=O)(=O)N3CCCC3)c2)oc1C | 30.1 | -6.4 | 89.7* | -30.2
Cc1cc(/C=C2/SC(=S)N(c3cccc(C(F)(F)F)c3)C2=O)c(C)n1-c1cccnc1 | 75.9* | -15.2 | . | -75.9
COc1ccc(NC(=O)Nc2ccc3c(c2)C(=O)N([C@H](C)CO)C[C@@H](C)[C@@H](CN(C)Cc2ccc(C(F)(F)F)cc2)OCCCC[C@H](C)O3)cc1 | . | . | 157.9* | .
CO[C@@H]1CN(C)C(=O)c2cc(NC(=O)C3CC3)ccc2OC[C@H](C)N(CCC(F)(F)F)C[C@@H]1C | . | . | 16.9 | .
CCOC(=O)c1cc(CC)sc1NC(=O)c1ccc2c(c1)OCCO2 | 71.1* | 3.0 | -25.6 | -71.1
CO[C@H]1CN(C)C(=O)c2cc(NC(C)=O)ccc2OC[C@H](C)N(C(=O)C2CC2)C[C@@H]1C | . | . | 4.3 | .
COc1ccc(OC)c(/C=N/NC(=O)c2cc3c(OC)c(OC)ccc3[nH]2)c1 | 71.9* | -7.9 | . | -71.9
O=S(=O)(c1ccc(S(=O)(=O)N(Cc2ccco2)Cc2ccccc2Cl)cc1)N1CCCC1 | -40.9 | -3.5 | 93.5* | 40.9
COc1ccc(-c2nc3ccc(C(=O)NCC(OC)OC)cc3nc2-c2ccc(OC)c(OC)c2)cc1OC | 75.5* | 6.2 | 34.8 | -75.5
Cc1ccc(S(=O)(=O)N2CCN(C(=O)C3Cc4ccccc4CN3C(=O)c3ccco3)CC2)cc1 (configuration not stated) | -2.4 | 2.4 | 97.7* | 2.4
Cn1c(SCC(=O)Nc2ccccc2C(F)(F)F)nc2c(c1=O)SCC2 | -6.3 | -26.5 | -0.4 | 6.3
COc1cc(/C=N/n2c(C)nc3ccccc3c2=O)ccc1O | i | 7.1 | -2.1 | 506.7*
Cc1nnc2ccc(-c3ccc(NS(=O)(=O)c4ccc(Cl)s4)cc3)nn12 | -8.0 | 92.8* | 10.0 | 8.0
O=C(Nc1ccccc1)Nc1nc(-c2ccccc2)cs1 | -215.8 | -2.4 | . | ?
CC(=O)c1c(C)[nH]c(C(=O)CSc2nnc(-c3ccco3)n2Cc2ccccc2)c1C | 80.0* | -24.9 | -7.2 | -80.0
CN1C(=O)c2cc(NC(=O)Cc3ccccc3)ccc2OC[C@H]2O[C@@H](CC(=O)NCC3CC3)CC[C@H]21 | . | . | -3.7 | .
COc1ccc(CN(C)C[C@@H]2Oc3c(NS(=O)(=O)c4ccc(F)cc4)cccc3C(=O)N([C@@H](C)CO)C[C@@H]2C)cc1 | . | . | 22.0 | .
CO[C@H]1CN(C)C(=O)c2ccc(NS(C)(=O)=O)cc2OC[C@@H](C)N(C(=O)NC(C)C)C[C@H]1C | . | . | -0.8 | .
C[C@H]1CN([C@@H](C)CO)C(=O)Cc2cc(NC(=O)Nc3cccc4ccccc34)ccc2O[C@H]1CN(C)Cc1ccccc1 | . | . | -25.1 | .
CN(C)CCCNC(=O)C[C@@H]1CC[C@@H]2[C@@H](COc3ccc(NC(=O)NC4CCCC4)cc3C(=O)N2C)O1 | . | . | 16.7 | .
C=CCSc1nnc(-c2cc3c(s2)-c2ccccc2CC3)o1 | 12.1 | -11.6 | 146.5* | -12.1
